Results as given in paper PMC8908367 (ACS Omega, 2022).

Tests used:
[1] = system: T. cruzi CA-I/72 amastigotes; assay type: cell-based, Trypanosoma cruzi
Procedure, shortened: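 Test compound in DMSO acoustically spotted into 384-well plates. C2C12 mouse […] (500/well) and CA-I/72 T. cruzi (7500/well; strain kept by weekly C2C12 coculture passage) added together, 72 h at 37 °C, 5% CO2. Fixed in 4% paraformaldehyde/PBS, DAPI 5 μg/mL 1 h, imaged at 10×. Automated host and parasite nuclei counts fitted to CC50 and EC50 curves; SI = CC50/EC50.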

[2] = Host cell toxicity in the high-content imaging assay; assay type: cell-based; conditions: mouse
[3] = system: T. cruzi intracellular parasite; conditions: cited from earlier work
trypanothione reductase = conditions: cited from earlier work

Structure (SMILES)	SI (Selectivity Index = CC50/EC50) ([1]; CC50 C2C12 / EC50 T. cruzi CA-I/72)	EC50 ([1]; Trypanosoma cruzi, C2C12, 72 h, read-out: EC50, inhibition of T. cruzi amastigote replication) [nM]	CC50 at 72 h [2] [nM]	activity against the intracellular parasite in vitro [3]	inhibition of trypanothione reductase (trypanothione reductase)
O=C(Cn1ccnc1[N+](=O)[O-])NCc1ccccc1 [Benznidazole]	>22	2200 ± 1.3	> 50000	–	–
C=C1C(=O)[C@H]2O[C@]23C[C@H]2CC(C)(C)[C@H](O)[C@H]2[C@]13C [hypnophilin]	–	–	–	showed activity	potent inhibitor
